Measured values: ChEMBL document CHEMBL3763127, “Design, synthesis and biological evaluation of novel asperphenamate derivatives” (Eur J Med Chem, 2016)
pIC50: −log10 of the molar value.

Experiments:
Format in all cases: functional, cell-based
[1] = Cytotoxicity against human Bel7402 cells after 3 days by MTT assay; conditions: Bel-7402, 72 h
Summary of the method: (§1)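 MCF-7, HeLa and BEL-7402 cells were grown in RPMI 1640 with 10% heat-inactivated FBS, 1 mM glutamine and penicillin/streptomycin at 37 °C under 5% CO2. They were exposed to compound for 3 days, then read by MTT at 570 nm. Viability was taken as treated/control absorbance, and IC50 was derived from it. Values are mean SD of three independent experiments.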

HeLa = assay: Cytotoxicity against human HeLa cells after 3 days by MTT assay; conditions: 72 h; summary of the method: as §1
MCF7 = assay: Cytotoxicity against human MCF7 cells after 3 days by MTT assay; conditions: MCF7, 72 h; summary of the method: as §1

Structure (SMILES)	pIC50 [1]	pIC50 (HeLa)	pIC50 (MCF7)
Cc1ccc(S(=O)(=O)N[C@H](Cc2ccccc2)C(=O)OC[C@@H](Cc2ccccc2)NC(=O)c2ccccc2)cc1	4.65	4.50	4.43
O=C(N[C@@H](COC(=O)[C@H](Cc1ccccc1)NC(=O)c1cccnc1)Cc1ccccc1)c1ccccc1 (single isomer, unassigned)	< 4.00	< 4.00	< 4.00
CS(=O)(=O)N[C@@H](Cc1ccccc1)C(=O)OC[C@H](Cc1ccccc1)NC(=O)c1ccccc1	4.15	4.03	4.12
O=C(N[C@H](COC(=O)[C@@H](Cc1ccccc1)NC(=O)c1cccs1)Cc1ccccc1)c1ccccc1	< 4.00	< 4.00	< 4.00
O=C(N[C@@H](COC(=O)[C@@H](Cc1ccccc1)NC(=O)c1ccncc1)Cc1ccccc1)c1ccccc1	4.19	4.05	4.27
O=C(N[C@H](COC(=O)[C@@H](Cc1ccccc1)NC(=O)c1ccco1)Cc1ccccc1)c1ccccc1 (single isomer, unassigned)	< 4.00	< 4.00	< 4.00
Cc1ccc(S(=O)(=O)N[C@@H](Cc2ccccc2)C(=O)OC[C@H](Cc2ccccc2)NC(=O)c2ccccc2)cc1	4.30	4.42	4.21
O=C(N[C@H](COC(=O)[C@@H](Cc1ccccc1)NC(=O)n1ccnc1)Cc1ccccc1)c1ccccc1 (single isomer, unassigned)	4.11	4.14	4.18
O=C(N[C@@H](COC(=O)[C@@H](Cc1ccccc1)NC(=O)c1cccs1)Cc1ccccc1)c1ccccc1	< 4.00	< 4.00	< 4.00
O=C(N[C@@H](COC(=O)[C@H](Cc1ccccc1)NC(=O)c1ccco1)Cc1ccccc1)c1ccccc1 (single isomer, unassigned)	< 4.00	< 4.00	< 4.00
O=C(N[C@@H](COC(=O)[C@H](Cc1ccccc1)NC(=O)c1ccncc1)Cc1ccccc1)c1ccccc1 (single isomer, unassigned)	< 4.00	< 4.00	4.19
CS(=O)(=O)N[C@H](Cc1ccccc1)C(=O)OC[C@@H](Cc1ccccc1)NC(=O)c1ccccc1	4.28	4.19	4.22
O=C(N[C@H](COC(=O)[C@H](Cc1ccccc1)NC(=O)c1ccco1)Cc1ccccc1)c1ccccc1	< 4.00	< 4.00	< 4.00
O=C(N[C@@H](COC(=O)[C@H](Cc1ccccc1)NC(=O)n1ccnc1)Cc1ccccc1)c1ccccc1 (single isomer, unassigned)	< 4.00	< 4.00	< 4.00
O=C(N[C@@H](COC(=O)[C@H](Cc1ccccc1)NC(=O)c1cccs1)Cc1ccccc1)c1ccccc1	< 4.00	< 4.00	< 4.00
O=C(N[C@H](COC(=O)[C@H](Cc1ccccc1)NC(=O)c1ccncc1)Cc1ccccc1)c1ccccc1	< 4.00	< 4.00	< 4.00

Structure (SMILES)	pIC50 [1]	pIC50 (HeLa)	pIC50 (MCF7)
O=C(N[C@H](COC(=O)[C@H](Cc1ccccc1)NC(=O)c1cccs1)Cc1ccccc1)c1ccccc1	< 4.00	< 4.00	< 4.00
O=C(N[C@H](COC(=O)[C@H](Cc1ccccc1)NC(=O)n1cncn1)Cc1ccccc1)c1ccccc1	< 4.00	< 4.00	< 4.00
O=C(N[C@H](COC(=O)[C@@H](Cc1ccccc1)NC(=O)c1cccnc1)Cc1ccccc1)c1ccccc1 (single isomer, unassigned)	4.78	4.60	4.78
O=C(N[C@H](COC(=O)[C@@H](Cc1ccccc1)NC(=O)n1cncn1)Cc1ccccc1)c1ccccc1 (single isomer, unassigned)	4.09	4.10	4.17
CS(=O)(=O)N[C@@H](Cc1ccccc1)C(=O)OC[C@@H](Cc1ccccc1)NC(=O)c1ccccc1	< 4.00	< 4.00	< 4.00
O=C(N[C@@H](COC(=O)[C@@H](Cc1ccccc1)NC(=O)n1ccnc1)Cc1ccccc1)c1ccccc1	4.04	4.10	4.06
O=C(N[C@@H](COC(=O)[C@@H](Cc1ccccc1)NC(=O)c1cccnc1)Cc1ccccc1)c1ccccc1	< 4.00	< 4.00	< 4.00
O=C(N[C@@H](COC(=O)[C@@H](Cc1ccccc1)NC(=O)n1cncn1)Cc1ccccc1)c1ccccc1	4.02	4.04	4.05
O=C(N[C@@H](COC(=O)[C@@H](Cc1ccccc1)NC(=O)c1ccco1)Cc1ccccc1)c1ccccc1	< 4.00	< 4.00	< 4.00
Cc1ccc(S(=O)(=O)N[C@@H](Cc2ccccc2)C(=O)OC[C@@H](Cc2ccccc2)NC(=O)c2ccccc2)cc1	4.27	4.38	4.54
O=C(N[C@H](COC(=O)[C@H](Cc1ccccc1)NC(=O)c1cccnc1)Cc1ccccc1)c1ccccc1	< 4.00	< 4.00	< 4.00
O=C(N[C@H](COC(=O)[C@H](Cc1ccccc1)NC(=O)n1ccnc1)Cc1ccccc1)c1ccccc1	< 4.00	< 4.00	< 4.00
CS(=O)(=O)N[C@H](Cc1ccccc1)C(=O)OC[C@H](Cc1ccccc1)NC(=O)c1ccccc1	4.43	4.66	4.66
O=C(N[C@@H](COC(=O)[C@H](Cc1ccccc1)NC(=O)n1cncn1)Cc1ccccc1)c1ccccc1 (single isomer, unassigned)	< 4.00	< 4.00	< 4.00
O=C(N[C@H](COC(=O)[C@@H](Cc1ccccc1)NC(=O)c1ccncc1)Cc1ccccc1)c1ccccc1 (single isomer, unassigned)	4.71	4.47	4.82
